In brackets after ≈: the same amount, converted by molar mass. Bounds are passed on as bounds.

Common to all, as to type: functional
In assay [1] the test system is Staphylococcus aureus. Briefly: Minimum inhibitory concentration against Staphylococcus aureus MTCC 96. The essentials: (§1)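 Microbroth dilution MIC determination, with results expressed in μg/mL. Where run in triplicate, the highest MIC of the three replicates is the value reported.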
In assay [2] the test system is Staphylococcus epidermidis. Briefly: Minimum inhibitory concentration against Staphylococcus epidermidis MTCC 155. The essentials:
as §1

Assay [3] concerns Bacillus cereus. Put plainly: Minimum inhibitory concentration against Bacillus cereus MTCC 430. Summed up: as §1
Assay [4] has as its system Staphylococcus aureus. Put plainly: Minimum inhibitory concentration against Staphylococcus aureus ATCC 25923. The essentials: as §1
Assay [5] concerns Staphylococcus aureus. Briefly: Minimum inhibitory concentration against Staphylococcus aureus ATCC 14154. Summed up: as §1
Assay [6] has as its system Staphylococcus aureus. Put plainly: Minimum inhibitory concentration against Staphylococcus aureus ATCC 29213. The essentials:
as §1

The subject of assay [7] is Klebsiella pneumoniae. Briefly: Minimum inhibitory concentration against Klebsiella pneumoniae ATCC 10031. Summed up:
as §1

Assay [8] deals with Enterococcus faecalis. Briefly: Minimum inhibitory concentration against Enterococcus faecalis ATCC 14506. Summed up:
as §1

For assay [9], the system named is Enterococcus faecalis. Put plainly: Minimum inhibitory concentration against Enterococcus faecalis MTCC 439. Summed up:
as §1

The test system of assay [10] is Bacillus pumilus. Put plainly: Minimum inhibitory concentration against Bacillus pumilus MTCC 1607. Summed up: as §1
Assay [11] concerns Streptococcus pyogenes. Put plainly: Minimum inhibitory concentration against Streptococcus pyogenes MTCC 442. Summed up:
as §1

Regarding `CC(=O)NC[C@H]1CN(c2ccc(N3CCN(C(=O)/C=C/c4ccc(O)cc4)CC3)c(F)c2)C(=O)O1`, the MIC – broadly, the lowest concentration that inhibits growth of the organism – in assay [1] came to 2 µg/mL (≈ 4.14 µM); in assay [2] it was 0.25 µg/mL (≈ 0.518 µM); in [3], 0.5 µg/mL (≈ 1.04 µM); in assay [4], 1 µg/mL (≈ 2.07 µM); in assay [5] it was 2 µg/mL (≈ 4.14 µM); in assay [6], 2 µg/mL (≈ 4.14 µM). The MIC in assay [7] was more than 16 µg/mL; in [8] it was 2 µg/mL (≈ 4.14 µM); in assay [9], 1 µg/mL (≈ 2.07 µM); in [10], 1 µg/mL (≈ 2.07 µM); in assay [11], 2 µg/mL (≈ 4.14 µM).

(Values after ChEMBL document CHEMBL1139444, “Oxazolidinone: search for highly potent antibacterial” (2004).)
